High-throughput results from PubChem BioAssay.
RAD54 branch: inhibitors of human RAD54 branch migration; Q92698; RAD54 Holliday junction branch migration, FAM/BHQ fluorescence; inhibition, % at 10.4 µM; actives 0.14% (n = 360,000);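 active means mean normalized replicate activity at least 40 and at least half of replicates scoring 40 or more; inconclusive means only one of the two criteria met; inactive means mean below 40 and under half of replicates reaching 40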;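 further: inhibitors cause a drop in the FAM fluorescence signal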
S100A4 MyoIIA: inhibitors of human S100A4 binding to myosin IIA peptide. P26447. S100A4/TAMRA-MyoIIA peptide fluorescence polarization. AID 652163. actives 0.14% (n = 360,000). inhibition, % at 10.7 µM;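 active means mean inhibition of at least 70% across replicates, with every replicate also reaching that level; inconclusive means mean inhibition reaches 70% but some replicates fall short; inactive means mean inhibition below 70%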
Target sequence (P26447 whole entry, looked up): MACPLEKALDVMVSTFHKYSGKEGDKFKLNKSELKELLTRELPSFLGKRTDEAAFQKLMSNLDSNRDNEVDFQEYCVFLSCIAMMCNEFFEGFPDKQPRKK
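Test system: S100A4 monomer protein. Medium: HEPES buffer with Ca2+, pH 7.2. Reagent: fluorescent myosin IIA peptide, 5 nM. Compound dosing: single-point compound testing. Timing: 5 min between mix addition and reading. Benchmarks: DMSO neutral and TFP positive wells.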
INS-1E GSIS act: GLuc luminescence reporter in INS-1E cells, primary screen for activators of glucose-dependent secretion of insulin; AID 743287; INS-1E GLuc reporter insulin secretion, 2-3 h; activation, % at 16.6 µM; actives 0.61% (n = 370,000);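 active means lowest replicate activation of at least 40%, so every replicate reaches that level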
RAD52 anneal inh: RAD52 (human) annealing inhibition. P43351. actives 0.46% (n = 360,000). recombinant RAD52 DNA annealing, FRET fluorescence. AID 651710. inhibition, % at 18.7 µM;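 active means every replicate showing at least 50% inhibition; inconclusive means mean inhibition at least 50% but not in every replicate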
AF4-AF9 inh: MLL-AF4/AF9 protein interaction inhibition. actives 0.47% (n = 350,000). AID 651704. P42568. inhibition, % at 10 µM. AlphaScreen, biotin-AF4 peptide binding to FLAG-AF9;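 active means every replicate reaching a set inhibition limit, whatever the replicate mean, cut at about 25% in these data; inconclusive means mean inhibition reaches that limit but some replicates miss it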
Target sequence (P42568 whole entry, looked up): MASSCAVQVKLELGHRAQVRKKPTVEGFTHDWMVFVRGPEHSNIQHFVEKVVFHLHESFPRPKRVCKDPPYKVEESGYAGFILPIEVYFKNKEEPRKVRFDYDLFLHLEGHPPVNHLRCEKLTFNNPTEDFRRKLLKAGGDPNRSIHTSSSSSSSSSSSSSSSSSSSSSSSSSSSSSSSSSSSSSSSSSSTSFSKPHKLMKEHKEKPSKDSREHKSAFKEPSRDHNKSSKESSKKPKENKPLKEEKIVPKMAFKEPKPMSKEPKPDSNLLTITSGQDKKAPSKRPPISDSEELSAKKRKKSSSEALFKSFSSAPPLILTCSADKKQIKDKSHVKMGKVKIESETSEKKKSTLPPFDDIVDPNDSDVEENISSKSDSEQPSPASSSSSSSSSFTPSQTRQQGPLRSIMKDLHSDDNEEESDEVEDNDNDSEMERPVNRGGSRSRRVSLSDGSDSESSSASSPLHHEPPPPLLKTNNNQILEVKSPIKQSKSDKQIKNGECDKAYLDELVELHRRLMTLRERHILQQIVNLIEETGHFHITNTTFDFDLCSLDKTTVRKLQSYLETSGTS
DNA binder FP: DNA binding artifact in RAD52 counter-screen; shares compounds with RAD52 anneal inh; Salmon sperm DNA/acridine orange FP displacement; AC50, µM; actives 8% (n = 1,000); AID 652128;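 active means fitted half-maximal concentration for signal loss at or below twice the highest dose tested, in every separate run, actives reach about 64 µM in these data; inconclusive means runs disagree, or flat partial signal loss, or poor fit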
Of the large screens only hits and unclear results are named; the others gave an inactive call (follow-up assays come after a bar, where shown). Most compounds without a hit are left out; they make up all but 1.3% or so of the library.

COc1ccc(C(=O)NC2CC(C)(C)NC(C)(C)C2)cc1S(=O)(=O)N1CCOCC1	RAD52 anneal inh 98 | DNA binder FP inactive
CCOc1ccc2[nH]c3c(c2c1)CNCC3	RAD52 anneal inh 55 | DNA binder FP inactive
CN(C)CCOc1ccc2c(c1)C(=O)C(=Cc1ncc([N+](=O)[O-])n1C)C2	RAD54 branch 62, RAD52 anneal inh 88 (no result: INS-1E GSIS act) | DNA binder FP inactive
Cc1ccc(S(=O)(=O)N(C)C[C@@H]2Oc3c(NC(=O)c4cc(C)nn4C)cccc3C(=O)N([C@@H](C)CO)C[C@@H]2C)cc1	none
C[C@@H]1ON(C)[C@H]2C[C@H]3c4cc(-c5cc6ccccc6o5)ccc4CCN3C[C@@H]12	RAD52 anneal inh 68 (no result: RAD54 branch, AF4-AF9 inh) | DNA binder FP inactive
C[C@H](CO)N1C[C@H](C)[C@H](CN(C)S(=O)(=O)c2cccs2)OCCCC[C@H](C)Oc2ccc(NS(C)(=O)=O)cc2C1=O	none
Cc1ccc2c(c1)c1c(n2CC(O)CNC(C)(C)C)CCCC1 (centres undefined)	RAD52 anneal inh 52 | DNA binder FP inactive
C[C@H](CO)N1C[C@H](C)[C@H](CN(C)C(=O)Cc2ccccc2)OCCCC[C@H](C)Oc2ccc(NS(=O)(=O)c3ccccc3)cc2C1=O	none
CCN(CC)CCN(C(=O)c1ccc(C(=O)c2ccccc2)cc1)c1nc2c(OC)cccc2s1	RAD52 anneal inh 61, AF4-AF9 inh 27 | DNA binder FP inactive
CN(C)c1cccc2cccc(N(C)C)c12	RAD52 anneal inh 93 (no result: AF4-AF9 inh) | DNA binder FP inactive
COc1ccc(CN(C)C[C@H]2Oc3ccc(NC(=O)Nc4ccccc4)cc3C(=O)N([C@@H](C)CO)C[C@@H]2C)cc1	none
CN1CCN(c2cc3c(c4c2[nH]c2ccccc24)C(=O)CC(C)(C)C3)CC1	RAD52 anneal inh 67 | DNA binder FP inactive
O=C1CN(Cc2ccc(F)cc2)C[C@@H]2[C@H](c3ccc(-c4ccccc4F)cc3)[C@H](CO)N12	none (no result: RAD54 branch)
COc1ccc(S(=O)(=O)n2nc(-c3ccc(Cl)cc3)cc2N)cc1OC	none
O=C(NCCCN1CCCCCC1)c1cc2c(=O)oc3ccccc3c2s1	none
COc1ccc(NC(=O)Nc2ccc3c(c2)C(=O)N([C@H](C)CO)C[C@H](C)[C@@H](CN(C)S(=O)(=O)c2c(C)noc2C)OCCCC[C@@H](C)O3)cc1	none (no result: S100A4 MyoIIA, RAD52 anneal inh, AF4-AF9 inh)
CCCNC(=O)N1CC2(CN(CC3CCCCC3)C2)c2c(n(C)c3cc(OC)ccc23)[C@H]1CO	AF4-AF9 inh inconclusive (no result: RAD54 branch)
C[C@@H]1CN([C@@H](C)CO)C(=O)Cc2cc(NS(=O)(=O)c3ccc(F)cc3)ccc2O[C@@H]1CN(C)Cc1ccc(Oc2ccccc2)cc1	none
COc1cccc(-c2ccc3n(c2=O)C[C@H]2[C@H](CO)[C@@H](C(=O)N4CCCCC4)N[C@@H]32)c1	none
CC(C)C[C@@H]1CN=C(N)N1C[C@@H]1CCCN1C[C@@H](C(C)C)N1C[C@@H](Cc2ccccc2)N(CCc2ccc(Cl)c(Cl)c2)C1=N	RAD52 anneal inh 51 (no result: INS-1E GSIS act) | DNA binder FP inactive
CC(=O)N(CCN(C)C)c1nc2cc3c(cc2s1)OCCO3	RAD52 anneal inh 55 | DNA binder FP inactive
CCCC#Cc1cnc2c(c1)C(=O)N([C@@H](C)CO)C[C@H](C)[C@H](CN(C)C(=O)Nc1ccccc1F)O2	none
COc1ccc(C(CCN2CCOCC2)c2c(OC)cc(OC)c3c(-c4ccccc4)cc(=O)oc23)cc1 (centres undefined)	RAD52 anneal inh 51 | DNA binder FP inactive
c1ccc(CN2CCN(C3=Nc4cccc5cccc3c45)CC2)cc1	none (no result: S100A4 MyoIIA, INS-1E GSIS act, RAD52 anneal inh, AF4-AF9 inh)
CCOC(=O)c1oc2ccccc2c1COC(=O)CNC(=O)c1ccco1	none (no result: RAD54 branch)
COc1cccc2sc(N(CCCN(C)C)C(=O)c3sc4ccccc4c3Cl)nc12	RAD52 anneal inh 58, AF4-AF9 inh 28 | DNA binder FP inactive
NC(=NCc1ccccc1)NC(=O)c1nc(Cl)c(N)nc1N	RAD54 branch inconclusive, RAD52 anneal inh 50 (no result: INS-1E GSIS act) | DNA binder FP inactive
C[C@H]1CN([C@@H](C)CO)C(=O)c2cc(-c3cccnc3)cnc2O[C@H]1CN(C)C(=O)C1CC1	none
Cc1cc(C)cc(NC(=S)NCc2cccn2C)c1	RAD52 anneal inh 65 (no result: RAD54 branch, INS-1E GSIS act) | DNA binder FP inactive
CN1CCN(c2nc(-c3ccc(C(C)(C)C)cc3)nc3ccccc23)CC1	none
Cc1ccc(-c2csc(N(CCCN(C)C)C(=O)c3ccco3)n2)cc1	RAD52 anneal inh 64 (no result: RAD54 branch) | DNA binder FP inactive
COc1ccc(C)cc1Nc1n[n+](-c2ccccc2)c(-c2cc(OC)c(OC)cc2Br)s1	none
CN(C)CCCN(C(=O)c1ccco1)c1nc2cc3c(cc2s1)OCO3	RAD52 anneal inh 54 | DNA binder FP inactive
CCCC1=Nc2cc(C(=O)NCCCN3CCN(C)CC3)ccc2Sc2ccccc21	none
O=C(O)C(Cc1ccccc1)N1C(=O)c2ccccc2C1=O (centres undefined)	none (no result: S100A4 MyoIIA, INS-1E GSIS act, RAD52 anneal inh, AF4-AF9 inh)
COc1cccc(S(=O)(=O)NCC(=O)N2CCCCCC2)c1	RAD52 anneal inh 108 | DNA binder FP inactive
COc1ccc(NC(=O)Nc2ccc3c(c2)C(=O)N([C@H](C)CO)C[C@H](C)[C@@H](CN(C)C(=O)NC(C)C)OCCCC[C@@H](C)O3)cc1	none
COc1ccc(NC(=O)N[C@@H]2CC[C@H](CCNC(=O)c3ccccc3F)O[C@@H]2CO)cc1	none
CN(C)CCCNc1nc2cc(-c3cccc(C(F)(F)F)c3)sc2c(=O)n1C	RAD52 anneal inh 66 | DNA binder FP inconclusive
CN(C)CCCOc1ccc(-c2cc3nc(NCc4cccnc4)n(C)c(=O)c3s2)cn1	RAD52 anneal inh 60 | DNA binder FP inactive
CC(CC(=O)c1ccc(F)cc1)N1CCN(c2ccccc2)CC1 (centres undefined)	RAD52 anneal inh 80 (no result: RAD54 branch) | DNA binder FP inactive
CC1=Nc2cc(C(=O)NCCCN3CCN(C)CC3)ccc2Sc2ccc(C)cc21	RAD52 anneal inh 77, AF4-AF9 inh 27 | DNA binder FP inactive
CCN1CCN(c2ccc(N=Cc3ccc(O)cc3O)cc2)CC1	RAD52 anneal inh 91 (no result: RAD54 branch) | DNA binder FP inactive
CN(C)CCCNc1oc(/C=C/c2cccs2)nc1S(=O)(=O)c1ccccc1	RAD52 anneal inh 52 | DNA binder FP inactive
N=C(N)c1ccc(N=Nc2c(O)ccc3c2[nH]c2ccccc23)cc1	INS-1E GSIS act 47, RAD52 anneal inh 102, AF4-AF9 inh 32 (no result: RAD54 branch) | DNA binder FP inactive
NCC12CC3CC(C1)CC(c1ccc(Br)cc1)(C3)C2	RAD52 anneal inh 57 | DNA binder FP inactive
COc1ccc(-c2c(-c3ccccc3)c(C(=O)C(=O)NCCCN(C)C)n3ccc4cc(OC)c(OC)cc4c23)cc1OC	RAD54 branch 81, RAD52 anneal inh 94, AF4-AF9 inh 38 | DNA binder FP inactive
Cc1ccc2nc(N(CCCN(C)C)C(=O)c3ccco3)sc2c1	none (no result: RAD54 branch)
CN1CC(COCc2ccccc2)Oc2ccccc2S1(=O)=O (centres undefined)	none
CCOC(=O)c1cnc2c(ccc3ccccc32)c1NCCN(C)C	RAD54 branch 80, RAD52 anneal inh 79 | DNA binder FP inactive
CC(C)(O)C#Cc1cccc(-c2nc(C(=O)NCCCN3CCOCC3)cc3c2[C@@H](CCO)N(S(=O)C(C)(C)C)C3)c1 (some centres undefined)	none
